Source: ChEMBL document CHEMBL1145138, “Design and synthesis of 4-azaindoles as inhibitors of p38 MAP kinase” (J Med Chem, 2003)

Tests used:
[1] = target: Mitogen-activated protein kinase 14 (Homo sapiens, UniProt Q16539); assay: In vitro inhibitory concentration against Mitogen-activated protein kinase p38 alpha
[2] = target: Mitogen-activated protein kinase 14 (Rattus norvegicus) (UniProt P70618); assay: In vivo percent inhibition of LPS stimulated TNF alpha synthesis in rat at a concentration of 30 mg/kg; assay type: functional, organism-based; set-up: dose 30 mg/kg
Outline: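 Female Wistar/Han rats, 8 per group, were dosed orally at −30 min with compound in CMC vehicle (0.9% NaCl, 0.5% Na-CMC, 0.4% polysorbate 80, 0.9% benzyl alcohol) or with vehicle alone. LPS 50 μg/kg was given ip at 0 h. At 1.5 h, blood was taken by cardiocentesis after CO₂ euthanasia, and serum TNFα was measured by ELISA against vehicle controls.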

[3] = AUC at a dose of 10 mg/Kg administered to female hanover-wistar rat intravenously; assay type: ADME, organism-based; details: plasma, iv
Outline: (§1)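 Female Wistar/Han rats weighing 180–220 g, 3 per dose regime, received a single 10 mg/kg IV bolus in 50% cyclodextran/water. Blood was drawn under CO₂:O₂ (60:40) via orbital sinus or cardiac puncture at 1, 3, 6, 8 and 24 h. Plasma was protein-precipitated with acetonitrile, diluted in 50 mM formate buffer and quantified by LC/MS.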

[4] = test system: Rattus norvegicus; assay: AUC at a dose of 10 mg/Kg administered to female hanover-wistar rat per orally; assay type: ADME, organism-based, Plasma; details: in vivo, po
Outline: (§2)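 Female Wistar/Han rats (180–220 g, n=3 per regime) received a single 10 mg/kg oral suspension in 0.9% NaCl, 0.5% Na-CMC, 0.4% polysorbate 80 and 0.9% benzyl alcohol. Blood was taken at 1, 3, 6, 8 and 24 h by orbital sinus or cardiac puncture. Plasma drug was measured by LC/MS after acetonitrile precipitation; the comparison arm was a 10 mg/kg IV bolus.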

[5] = CL at a dose of 10 mg/Kg administered to female hanover-wistar rat intravenously; assay type: ADME, organism-based; details: in vivo, iv; outline: as §1
[6] = C max at a dose of 10 mg/Kg administered to female hanover-wistar rat intravenously; assay type: ADME, organism-based; set-up: dose 10 mg/Kg, route intravenous; details: in vivo, iv; outline: as §1
[7] = C max at a dose of 10 mg/Kg administered to female hanover-wistar rat per orally; assay type: ADME, organism-based; set-up: dose 10 mg/Kg, route oral; details: in vivo, po; outline: as §2
[8] = Bioavailability at a dose of 10 mg/Kg administered to female hanover-wistar rat per orally; assay type: ADME, organism-based; details: in vivo, po; outline: as §2
[9] = T 1/2 at a dose of 10 mg/Kg administered to female hanover-wistar rat intravenously; assay type: ADME, organism-based; details: in vivo, iv; outline: as §1
[10] = T 1/2 at a dose of 10 mg/Kg administered to female hanover-wistar rat per orally; assay type: ADME, organism-based; details: in vivo, po; outline: as §2
[11] = T max at a dose of 10 mg/Kg administered to female hanover-wistar rat per orally; assay type: ADME, organism-based; details: in vivo, po; outline: as §2
[12] = target: Mitogen-activated protein kinase 14 (Rattus norvegicus) (UniProt P70618); assay: In vivo percent inhibition of LPS stimulated TNF alpha synthesis in rat at a concentration of 10 mg/kg

Mitogen-activated protein kinase 14, sequence (Q16539 whole entry): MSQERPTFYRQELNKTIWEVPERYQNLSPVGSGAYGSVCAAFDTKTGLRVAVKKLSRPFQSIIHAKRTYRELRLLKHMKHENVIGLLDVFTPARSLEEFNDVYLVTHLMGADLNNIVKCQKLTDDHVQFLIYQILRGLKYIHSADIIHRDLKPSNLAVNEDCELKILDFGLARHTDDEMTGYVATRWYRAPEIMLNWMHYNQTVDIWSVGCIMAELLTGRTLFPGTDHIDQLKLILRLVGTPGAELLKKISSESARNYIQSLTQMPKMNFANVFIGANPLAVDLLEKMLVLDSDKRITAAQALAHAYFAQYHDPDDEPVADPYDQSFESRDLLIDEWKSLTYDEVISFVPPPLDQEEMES
Mitogen-activated protein kinase 14 (Rattus norvegicus), sequence (P70618 whole entry): as the sequence (Q16539 whole entry) above, with I17V, L48H, T263A, D321E, L332F counted along it

Row | Structure (SMILES) | IC50 [1] [nM] | inhibition [2] [%] | further results
1 | Fc1ccc(-c2c(-c3ccncc3)[nH]c3cncnc23)cc1 | 895 | 26 | 
2 | Fc1ccc(-c2c(-c3ccncc3)[nH]c3ccncc23)cc1 | 3100 |  | 
3 | C[C@@H](O)CNc1cc(-c2[nH]c3cccnc3c2-c2ccc(F)cc2)ccn1 | 1 | 76 | AUC [3]: 27.5 µM·h; AUC [4]: 8.4 µM·h; clearance [5]: 16.7 mL/min/kg; Cmax [6]: 8.8 µM; Cmax [7]: 2.8 µM; bioavailability [8]: 30.5%; half-life [9]: 2.9 h; half-life [10]: 1.5 h; Tmax [11]: 1 h
4 | Nc1ncnc2c1cc(-c1ccncc1)n2-c1ccc(F)cc1 | 3300 |  | 
5 | Fc1ccc(-c2c(-c3ccncc3)n(CCN3CCCC3)c3cccnc23)cc1 | 217 | 86 | 
6 | OCCNc1cc(-c2[nH]c3cccnc3c2-c2ccc(F)cc2)ccn1 | 3 | 88 | 
7 | OCCCCNc1cc(-c2[nH]c3cccnc3c2-c2ccc(F)cc2)ccn1 | 5 | 69 | 
8 | CCC(O)CNc1cc(-c2[nH]c3cccnc3c2-c2ccc(F)cc2)ccn1 (stereo unspecified) | 3 |  | inhibition [12]: 85%
9 | COCCn1c(-c2ccncc2)c(-c2ccc(F)cc2)c2ncccc21 | 21 |  | 
10 | Fc1ccc(-c2c(-c3ccncc3)n(CCN3CCOCC3)c3cccnc23)cc1 | 185 | 79 | 
